Test results taken from ChEMBL document CHEMBL4689842, “EUbOPEN Chemogenomics Library wave 1” (2021).
Several values for one entry are separate records, joined by “and”; a condition that tells them apart may be missing. Equal entries are not always repeated.

Tested on: HEK-293T
Assay: Multiplex assay against HEK293T;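 for Population Tubulin-Different-Phenotype (%): share of the cells with healthy nuclei that show this phenotype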
Assay type: toxicity, cell-based
Settings: human
How it was run: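 With compound added, live cells were imaged on a CQ1 microscope at 37°C and 5% CO2; staining with Hoechst33342, BioTracker Green Microtubule Cytoskeleton Dye, MitoTracker Red and Annexin V Alexa Fluor 680 had been done at seeding. The CellPathfinder machine-learning gating scheme split cells into Hoechst high-intensity objects or normal cells, normal cells into healthy, pyknosed or fragmented nuclei, and pyknosed cells into mitotic or apoptotic. The tubulin, mitochondrial-mass and membrane-permeability phenotypes are per cents of healthy-nucleus cells.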

[1] = 12 h, 1 µM, compound concentration 1 uM, replicate 1
[2] = 12 h, 1 µM, compound concentration 1 uM, replicate 2
[3] = 12 h, 10 µM, compound concentration 10 uM, replicate 1
[4] = 12 h, 10 µM, compound concentration 10 uM, replicate 2
[5] = 24 h, 1 µM, compound concentration 1 uM, replicate 1
[6] = 24 h, 1 µM, compound concentration 1 uM, replicate 2
[7] = 24 h, 10 µM, compound concentration 10 uM, replicate 1
[8] = 24 h, 10 µM, compound concentration 10 uM, replicate 2
[9] = 48 h, 1 µM, compound concentration 1 uM, replicate 1
[10] = 48 h, 1 µM, compound concentration 1 uM, replicate 2
[11] = 48 h, 10 µM, compound concentration 10 uM, replicate 1
[12] = 48 h, 10 µM, compound concentration 10 uM, replicate 2

CNC(=O)c1ccc(Nc2ncc(C(F)(F)F)c(NCc3nccnc3N(C)S(C)(=O)=O)n2)cc1 [DEFACTINIB]
Population Apoptotic (%) [1]: 27% | Population Fragmented Nuclei (%) [1]: 14% and 16% | Population Healthy Nuclei (%) [1]: 72% and 59% | Population Hoechst High Intensity Objects (%) [1]: 11% and 18% | Population Membrane Permeable-Phenotype (%) [1]: 4% and 6% | Population Mitochondria Different-Phenotype (%) [1]: 6% and 8% | Population Mitotic Cells (%) [1]: 72% and 74% | Population Normal (%) [1]: 88% and 81% | Population Pyknosed Nuclei (%) [1]: 13% and 24% | Total Cell Count [1]: 689 and 588 | Population Apoptotic (%) [2]: 25% and 12% | Population Fragmented Nuclei (%) [2]: 9% and 3% | Population Healthy Nuclei (%) [2]: 84% and 92% | Population Hoechst High Intensity Objects (%) [2]: 3% | Population Membrane Permeable-Phenotype (%) [2]: 2% and 3% | Population Mitochondria Different-Phenotype (%) [2]: 10% and 19% | Population Mitotic Cells (%) [2]: 75% and 87% | Population Normal (%) [2]: 96% | Population Pyknosed Nuclei (%) [2]: 6% and 3% | Total Cell Count [2]: 1140 and 1057 | Population Apoptotic (%) [3]: 27% | Population Fragmented Nuclei (%) [3]: 17% and 16% | Population Healthy Nuclei (%) [3]: 62% and 66% | Population Hoechst High Intensity Objects (%) [3]: 11% and 13% | Population Membrane Permeable-Phenotype (%) [3]: 7% and 4% | Population Mitochondria Different-Phenotype (%) [3]: 12% and 5% | Population Mitotic Cells (%) [3]: 72% | Population Normal (%) [3]: 88% and 86% | Population Pyknosed Nuclei (%) [3]: 20% and 17% | Total Cell Count [3]: 704 and 581 | Population Fragmented Nuclei (%) [4]: 3% and 7% | Population Healthy Nuclei (%) [4]: 90% and 87% | Population Hoechst High Intensity Objects (%) [4]: 5% and 2% | Population Membrane Permeable-Phenotype (%) [4]: 6% and 1% | Population Mitochondria Different-Phenotype (%) [4]: 21% and 10% | Population Mitotic Cells (%) [4]: 78% and 96% | Population Normal (%) [4]: 94% and 97% | Population Pyknosed Nuclei (%) [4]: 6% and 4% | Total Cell Count [4]: 770 and 1490 | Population Apoptotic (%) [5]: 23% and 19% | Population Fragmented Nuclei (%) [5]: 15% and 17% | Population Healthy Nuclei (%) [5]: 77% and 62% | Population Hoechst High Intensity Objects (%) [5]: 6% and 14% | Population Membrane Permeable-Phenotype (%) [5]: 6% | Population Mitochondria Different-Phenotype (%) [5]: 4% and 12% | Population Mitotic Cells (%) [5]: 76% and 80% | Population Normal (%) [5]: 93% and 85% | Population Pyknosed Nuclei (%) [5]: 7% and 19% | Population Tubulin-Different-Phenotype (%) [5]: 10% and 26% | Total Cell Count [5]: 751 and 618 | Population Apoptotic (%) [6]: 14% and 11% | Population Healthy Nuclei (%) [6]: 74% and 91% | Population Hoechst High Intensity Objects (%) [6]: 3% and 5% | Population Membrane Permeable-Phenotype (%) [6]: 3% | Population Mitotic Cells (%) [6]: 85% and 88% | Population Normal (%) [6]: 96% and 94% | Population Pyknosed Nuclei (%) [6]: 3% and 2% | Total Cell Count [6]: 1868 and 1334 | Population Apoptotic (%) [7]: 33% and 18% | Population Fragmented Nuclei (%) [7]: 16% and 15% | Population Healthy Nuclei (%) [7]: 66% and 78% | Population Hoechst High Intensity Objects (%) [7]: 11% and 7% | Population Membrane Permeable-Phenotype (%) [7]: 6% and 4% | Population Mitotic Cells (%) [7]: 66% and 81% | Population Normal (%) [7]: 88% and 92% | Population Tubulin-Different-Phenotype (%) [7]: 24% and 11% | Total Cell Count [7]: 732 and 672 | Population Healthy Nuclei (%) [8]: 90% and 75% | Population Hoechst High Intensity Objects (%) [8]: 3% | Population Membrane Permeable-Phenotype (%) [8]: 8% and 3% | Population Mitotic Cells (%) [8]: 71% and 92% | Population Normal (%) [8]: 96% | Population Pyknosed Nuclei (%) [8]: 4% and 2% | Total Cell Count [8]: 961 and 2290

Cc1ccc(C)c(Oc2ccncc2C(=O)N2CCN(C3CC3)c3ccccc32)c1
Population Apoptotic (%) [1]: 43% | Population Healthy Nuclei (%) [1]: 48% | Population Mitotic Cells (%) [1]: 56% | Population Normal (%) [1]: 91% | Population Pyknosed Nuclei (%) [1]: 44% | Total Cell Count [1]: 385 | Population Apoptotic (%) [2]: 16% | Population Healthy Nuclei (%) [2]: 42% | Population Mitotic Cells (%) [2]: 83% | Population Normal (%) [2]: 96% | Population Pyknosed Nuclei (%) [2]: 54% | Total Cell Count [2]: 221 | Population Apoptotic (%) [3]: 88% | Population Healthy Nuclei (%) [3]: 23% | Population Mitotic Cells (%) [3]: 11% | Population Normal (%) [3]: 78% | Population Pyknosed Nuclei (%) [3]: 62% | Total Cell Count [3]: 200 | Population Apoptotic (%) [4]: 56% | Population Healthy Nuclei (%) [4]: 14% | Population Mitotic Cells (%) [4]: 43% | Population Normal (%) [4]: 93% | Population Pyknosed Nuclei (%) [4]: 77% | Total Cell Count [4]: 112 | Population Apoptotic (%) [5]: 46% | Population Healthy Nuclei (%) [5]: 52% | Population Mitotic Cells (%) [5]: 53% | Population Normal (%) [5]: 89% | Population Pyknosed Nuclei (%) [5]: 38% | Total Cell Count [5]: 403 | Population Apoptotic (%) [6]: 11% | Population Healthy Nuclei (%) [6]: 53% | Population Mitotic Cells (%) [6]: 88% | Population Normal (%) [6]: 98% | Population Pyknosed Nuclei (%) [6]: 40% | Total Cell Count [6]: 272 | Population Apoptotic (%) [7]: 89% | Population Healthy Nuclei (%) [7]: 29% | Population Mitotic Cells (%) [7]: 10% | Population Normal (%) [7]: 82% | Population Pyknosed Nuclei (%) [7]: 53% | Total Cell Count [7]: 213 | Population Apoptotic (%) [8]: 68% | Population Healthy Nuclei (%) [8]: 24% | Population Mitotic Cells (%) [8]: 31% | Population Normal (%) [8]: 91% | Population Pyknosed Nuclei (%) [8]: 63% | Total Cell Count [8]: 127 | Population Apoptotic (%) [9]: 41% | Population Healthy Nuclei (%) [9]: 63% | Population Mitotic Cells (%) [9]: 58% | Population Normal (%) [9]: 91% | Population Pyknosed Nuclei (%) [9]: 26% | Total Cell Count [9]: 567 | Population Apoptotic (%) [10]: 18% | Population Healthy Nuclei (%) [10]: 77% | Population Mitotic Cells (%) [10]: 81% | Population Normal (%) [10]: 97% | Population Pyknosed Nuclei (%) [10]: 18% | Total Cell Count [10]: 425 | Population Apoptotic (%) [11]: 84% | Population Healthy Nuclei (%) [11]: 40% | Population Mitotic Cells (%) [11]: 15% | Population Normal (%) [11]: 84% | Total Cell Count [11]: 206 | Population Apoptotic (%) [12]: 76% | Population Healthy Nuclei (%) [12]: 48% | Population Mitotic Cells (%) [12]: 23% | Population Normal (%) [12]: 90% | Population Pyknosed Nuclei (%) [12]: 45% | Total Cell Count [12]: 127
